Reference: PMC5483893 (Journal of Medicinal Chemistry, 2017)

How the values were obtained:
[1] = system: acetylated α-tubulin (AcTub) in QBI-293 cells; assay: Acetyl-tubulin assay; type: cell-based; conditions: for MT activity (AcTub increase), inactive compounds: QBI-293 cells, 1 and 10 μM; for elevation in AcTub without decrease of α-tubulin: 1 or 10 μM
Outline: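 QBI-293 cells kept at 37 °C, 5% CO₂, trypsinised and plated at 6 × 10⁵ cells/well, then exposed overnight-later to vehicle (DMSO) or test compound for 4 h. Lysis in RIPA with protease inhibitors, 1 mM PMSF and 1 μM TSA; 100000g spin, 30 min, 4 °C. BCA protein, then AcTub ELISA. Fold-change versus vehicle, at least triplicate, two-tailed unpaired t test.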

[2] = system: total α-tubulin in QBI-293 cells; assay: Total α-tubulin ELISA; type: cell-based; conditions: at doses typically required to induce an elevation in AcTub
Outline: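 QBI-293 cells were plated at 6 × 10⁵ cells/well, grown overnight at 37 °C and 5% CO₂, then given fresh medium with vehicle (DMSO) or 1 and 10 μM test compound for 4 h. Lysis was in RIPA with protease inhibitors, 1 mM PMSF and 1 μM TSA, followed by 100000g for 30 min at 4 °C. Supernatant was BCA-normalized and α-tubulin measured by ELISA as fold-change versus vehicle. Samples were run at least in triplicate; significance was by two-tailed unpaired t test.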

Compound	MT activity (AcTub increase), inactive compounds [1]	elevation in AcTub without decrease of α-tubulin [1]	also measured
Fc1cc(F)c(-c2cncn2-c2ccc(Cl)cc2)c(F)c1 [Compound 25, 1-(4-Chlorophenyl)-5-(2,4,6-trifluorophenyl)-1H-imidazole]	do not cause a detectable increase in AcTub		
COc1ccc(-n2cncc2-c2c(F)cc(F)cc2F)cc1 [Compound 26, 1-(4-Methoxyphenyl)-5-(2,4,6-trifluorophenyl)-1H-imidazole]	do not cause a detectable increase in AcTub		
Cc1ncn(-c2ccc(Cl)cc2)c1-c1c(F)ccc(Cl)c1F [Compound 29, 5-(3-Chloro-2,6-difluorophenyl)-1-(4-chlorophenyl)-4-methyl-1H-imidazole]		produce an elevation in AcTub at 1 or 10 μM without decreasing α-tubulin level	
Cc1nc(Cl)n(-c2ccc(Cl)cc2)c1-c1c(F)ccc(Cl)c1F [Compound 30, 2-Chloro-5-(3-chloro-2,6-difluorophenyl)-1-(4-chlorophenyl)-4-methyl-1H-imidazole]			effect on total α-tubulin levels [2]: cause a significant reduction in total α-tubulin levels
Cc1nc(C)n(-c2ccc(Cl)cc2)c1-c1c(F)ccc(Cl)c1F [Compound 31, 5-(3-Chloro-2,6-difluorophenyl)-1-(4-chlorophenyl)-2,4-dimethyl-1H-imidazole]		produce an elevation in AcTub at 1 or 10 μM without decreasing α-tubulin level	
Cc1ncc(-c2c(F)ccc(F)c2F)n1-c1ccc(Cl)cc1 [Compound 34, 1-(4-Chlorophenyl)-2-methyl-5-(2,3,6-trifluorophenyl)-1H-imidazole]			effect on total α-tubulin levels [2]: cause a significant reduction in total α-tubulin levels
Cc1ncn(-c2ccc(Cl)cc2)c1-c1c(F)ccc(F)c1F [Compound 35, 1-(4-Chlorophenyl)-4-methyl-5-(2,3,6-trifluorophenyl)-1H-imidazole]		produce an elevation in AcTub at 1 or 10 μM without decreasing α-tubulin level	
Cc1nc(Cl)n(-c2ccc(Cl)cc2)c1-c1c(F)ccc(F)c1F [Compound 36, 2-Chloro-1-(4-chlorophenyl)-4-methyl-5-(2,3,6-trifluorophenyl)-1H-imidazole]		produce an elevation in AcTub at 1 or 10 μM without decreasing α-tubulin level	
Fc1cccc(F)c1-c1cncn1-c1ccc(OC(F)(F)F)cc1 [Compound 42, 5-(2,6-Difluorophenyl)-1-(4-(trifluoromethoxy)phenyl)-1H-imidazole]	do not cause a detectable increase in AcTub		
Fc1cccc(F)c1-c1cncn1-c1ccc(Cl)cc1 [Compound 43, 1-(4-Chlorophenyl)-5-(2,6-difluorophenyl)-1H-imidazole]	do not cause a detectable increase in AcTub		
Cc1cc(F)c(-c2cncn2-c2ccc(Cl)cc2)c(F)c1 [Compound 48, 1-(4-Chlorophenyl)-5-(2,6-difluoro-4-methylphenyl)-1H-imidazole]	do not cause a detectable increase in AcTub		
COc1ccc(F)c(-c2cncn2-c2ccc(Cl)cc2)c1F [Compound 49, 1-(4-Chlorophenyl)-5-(2,6-difluoro-3-methoxyphenyl)-1H-imidazole]	do not cause a detectable increase in AcTub		
Clc1ccc(-n2cncc2-c2ccccc2)cc1 [Compound 50, 1-(4-Chlorophenyl)-5-phenyl-1H-imidazole]	essentially devoid of MT activity		
Fc1cccc(F)c1-c1cncn1-c1ccccc1 [Compound 52, 5-(2,6-Difluorophenyl)-1-phenyl-1H-imidazole]	do not cause a detectable increase in AcTub		
Fc1cccc(F)c1-c1cncn1-c1ccccc1Cl [Compound 53, 1-(2-Chlorophenyl)-5-(2,6-difluorophenyl)-1H-imidazole]	do not cause a detectable increase in AcTub		
Fc1cc(F)c(-c2c(Cl)ncn2-c2ccc(Cl)cc2)c(F)c1 [Compound 54, 4-Chloro-1-(4-chlorophenyl)-5-(2,4,6-trifluorophenyl)-1H-imidazole]		produce an elevation in AcTub at 1 or 10 μM without decreasing α-tubulin level	
COc1ccc(-n2cnc(Cl)c2-c2c(F)cc(F)cc2F)cc1 [Compound 59, 4-Chloro-1-(4-methoxyphenyl)-5-(2,4,6-trifluorophenyl)-1H-imidazole]		produce an elevation in AcTub at 1 or 10 μM without decreasing α-tubulin level	
COc1ccc(-n2c(-c3c(F)cc(F)cc3F)cnc2Cl)cc1 [Compound 60, 2-Chloro-1-(4-methoxyphenyl)-5-(2,4,6-trifluorophenyl)-1H-imidazole]		produce an elevation in AcTub at 1 or 10 μM without decreasing α-tubulin level	
Cc1ccc(F)c(-c2c(Cl)ncn2-c2ccc(Cl)cc2)c1F [Compound 62, 4-Chloro-1-(4-chlorophenyl)-5-(2,6-difluoro-3-methylphenyl)-1H-imidazole]			effect on total α-tubulin levels [2]: cause a significant reduction in total α-tubulin levels
Fc1ccc(Cl)c(F)c1-c1c(Cl)ncn1-c1ccc(Cl)cc1 [Compound 64, 4-Chloro-5-(3-chloro-2,6-difluorophenyl)-1-(4-chlorophenyl)-1H-imidazole]		produce an elevation in AcTub at 1 or 10 μM without decreasing α-tubulin level	
Fc1cc(-n2c(-c3c(F)ccc(F)c3F)cnc2Cl)ccc1Cl [Compound 72, 2-Chloro-1-(4-chloro-3-fluorophenyl)-5-(2,3,6-trifluorophenyl)-1H-imidazole]		produce an elevation in AcTub at 1 or 10 μM without decreasing α-tubulin level	
Cc1nc(Cl)c(-c2c(F)cc(F)cc2F)n1-c1ccc(Cl)nc1 [Compound 74, 2-Chloro-5-(4-chloro-2-methyl-5-(2,4,6-trifluorophenyl)-1H-imidazol-1-yl)pyridine]		produce an elevation in AcTub at 1 or 10 μM without decreasing α-tubulin level	
Fc1ccc(-c2cnc(Cl)n2-c2ccc(Cl)cc2)cc1 [Compound 75, 2-Chloro-1-(4-chlorophenyl)-5-(4-fluorophenyl)-1H-imidazole]	essentially devoid of MT activity		
Fc1ccc(-c2c(Cl)ncn2-c2ccc(Cl)cc2)cc1 [Compound 76, 4-Chloro-1-(4-chlorophenyl)-5-(4-fluorophenyl)-1H-imidazole]	essentially devoid of MT activity		
Fc1cc(Cl)ccc1-n1cnc(Cl)c1-c1c(F)cccc1F [Compound 78, 4-Chloro-1-(4-chloro-2-fluorophenyl)-5-(2,6-difluorophenyl)-1H-imidazole]		produce an elevation in AcTub at 1 or 10 μM without decreasing α-tubulin level	
Fc1ccc(F)c(-c2c(Cl)ncn2-c2ccc(Cl)cc2)c1 [Compound 80, 4-Chloro-1-(4-chlorophenyl)-5-(2,5-difluorophenyl)-1H-imidazole]	inactive		
Fc1cccc(F)c1-c1c(Cl)ncn1-c1ccccc1Cl [Compound 102, 4-Chloro-1-(2-chlorophenyl)-5-(2,6-difluorophenyl)-1H-imidazole]		produce an elevation in AcTub at 1 or 10 μM without decreasing α-tubulin level	
